Experimental data published in ChEMBL document CHEMBL1152166, “Activation and inhibition of leukotriene A4 hydrolase aminopeptidase activity by diphenyl ether and derivatives” (Bioorg Med Chem Lett, 2008).
Calls of active or inactive are those of the source. The calls are words filed in the database; no cut-off is given here.

How the values were obtained:
[1] = target: T1, Leukotriene A-4 hydrolase (Homo sapiens, UniProt P09960); assay: Inhibition of aminopeptidase activity of human recombinant leukotriene A4 hydrolase expressed in Escherichia coli assessed as p-nitroanilide release by spectrophotometry
T1 sequence (P09960 whole entry): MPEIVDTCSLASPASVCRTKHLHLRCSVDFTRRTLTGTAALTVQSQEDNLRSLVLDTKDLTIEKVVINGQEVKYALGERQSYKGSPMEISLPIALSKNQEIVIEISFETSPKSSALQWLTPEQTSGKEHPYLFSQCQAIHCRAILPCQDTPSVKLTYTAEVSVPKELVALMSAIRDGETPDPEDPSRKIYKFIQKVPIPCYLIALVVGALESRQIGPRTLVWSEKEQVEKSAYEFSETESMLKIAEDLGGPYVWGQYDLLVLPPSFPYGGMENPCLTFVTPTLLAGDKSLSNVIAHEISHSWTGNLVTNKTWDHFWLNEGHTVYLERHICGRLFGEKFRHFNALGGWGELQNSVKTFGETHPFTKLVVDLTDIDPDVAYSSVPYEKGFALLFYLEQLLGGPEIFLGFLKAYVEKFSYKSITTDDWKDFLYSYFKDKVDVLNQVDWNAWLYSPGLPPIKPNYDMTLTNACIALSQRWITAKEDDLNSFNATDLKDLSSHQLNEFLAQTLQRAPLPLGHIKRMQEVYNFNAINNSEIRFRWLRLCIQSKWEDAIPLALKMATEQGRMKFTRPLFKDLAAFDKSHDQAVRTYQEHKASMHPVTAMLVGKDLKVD
Method in brief: (§1)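 Recombinant human LTA4H, expressed from a pET 21a construct in E. coli and purified by ammonium sulfate precipitation, anion-exchange and gel filtration. Aminopeptidase activity was read spectrophotometrically as p-nitroanilide released from Ala-pNA. Values are the average of three experiments with standard deviation. Substrate dependence was examined by Lineweaver–Burk analysis to give apparent Km, Vmax, KA, α and β.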

[2] = target: T2, Leukotriene A-4 hydrolase (Homo sapiens) (UniProt P09960); assay: Inhibition of epoxide hydrolase activity of human recombinant leukotriene A4 hydrolase expressed in Escherichia coli assessed as LTB4 production at 100 uM by RP-HPLC
T2 sequence (whole entry): T1 sequence (P09960 whole entry)

[3] = target: T1, Leukotriene A-4 hydrolase; assay: Activation of aminopeptidase activity of human recombinant leukotriene A4 hydrolase expressed in Escherichia coli assessed as p-nitroanilide release by spectrophotometry; method in brief: as §1
[4] = target: T2, Leukotriene A-4 hydrolase (Homo sapiens); assay: Activation of aminopeptidase activity of human recombinant leukotriene A4 hydrolase expressed in Escherichia coli assessed as p-nitroanilide release at 100 uM by spectrophotometry; method in brief: as §1
[5] = target: T2, Leukotriene A-4 hydrolase (Homo sapiens); assay: Activation of aminopeptidase activity of human recombinant leukotriene A4 hydrolase expressed in Escherichia coli by spectrophotometry in presence of >0.65 mM […]; method in brief: as §1
[6] = target: T2, Leukotriene A-4 hydrolase (Homo sapiens); assay: Inhibition of aminopeptidase activity of human recombinant leukotriene A4 hydrolase expressed in Escherichia coli by spectrophotometry in presence of <0.65 mM […]; method in brief: as §1
[7] = target: T1, Leukotriene A-4 hydrolase; assay: Inhibition of epoxide hydrolase activity of human recombinant leukotriene A4 hydrolase expressed in Escherichia coli assessed as LTB4 production by RP-HPLC

| IC50 [1] [µM] | Activity [2] | AC50 [3] [µM] | Activity [4] | Activity [5] | Activity [6] | IC50 [7] [µM] | SMILES |
| --- | --- | --- | --- | --- | --- | --- | --- |
| 4.13 | inactive | – | – | – | – | – | CCCCCOc1ccc(Oc2ccccc2)cc1 |
| 5.56 | inactive | – | – | – | – | – | CCCCOc1ccc(Oc2ccc(O)cc2)cc1 |
| – | inactive | 3.39 | Active | – | – | – | COc1ccc(Oc2ccccc2)cc1 |
| – | inactive | – | – | Active | Active | – | CCCOc1ccc(Oc2ccccc2)cc1 |
| 5.72 | inactive | – | – | – | – | – | CCCCOc1ccc(Oc2ccccc2)cc1 |
| 5.69 | inactive | – | – | – | – | – | CCCOc1ccc(Oc2ccc(O)cc2)cc1 |
| – | inactive | 11.1 | Active | – | – | – | Oc1ccc(Oc2ccccc2)cc1 |
| – | inactive | 17 | Active | – | – | – | COc1ccc(Oc2ccc(O)cc2)cc1 |
| – | inactive | 14.8 | Active | – | – | – | CCOc1ccc(Oc2ccc(O)cc2)cc1 |
| – | inactive | 6.01 | Active | – | – | – | c1ccc(Oc2ccccc2)cc1 [DIPHENYLETHER] |
| 2.48 | inactive | – | – | – | – | – | CCCCCOc1ccc(Oc2ccc(O)cc2)cc1 |
| – | inactive | 2.82 | Active | – | – | – | CCOc1ccc(Oc2ccccc2)cc1 |
| 0.228 | – | – | – | – | – | 0.035 | NCCOc1ccc(Oc2ccccc2)cc1 |
